Paper PMC6130848 (Circulation. Cardiovascular imaging, 2018)
Residues, ends and D or L forms follow the SMILES beside them. No end group written: not given here. *: point of attachment. DOTA = O=C(O)CN1CCN(CC(=O)O)CCN(CC(=O)*)CCN(CC(=O)O)CC1

Experiments:
[1] = tissue and species not stated; cited from earlier work
[2] = system: tropoelastin, mature elastin, collagen I, fibronectin, human serum albumin; type: binding; settings: Eu-labelled probes, in vitro
tropoelastin = molecular target: T1, tropoelastin (Homo sapiens, UniProt P15502); type: binding
T1 sequence (P15502 27-786): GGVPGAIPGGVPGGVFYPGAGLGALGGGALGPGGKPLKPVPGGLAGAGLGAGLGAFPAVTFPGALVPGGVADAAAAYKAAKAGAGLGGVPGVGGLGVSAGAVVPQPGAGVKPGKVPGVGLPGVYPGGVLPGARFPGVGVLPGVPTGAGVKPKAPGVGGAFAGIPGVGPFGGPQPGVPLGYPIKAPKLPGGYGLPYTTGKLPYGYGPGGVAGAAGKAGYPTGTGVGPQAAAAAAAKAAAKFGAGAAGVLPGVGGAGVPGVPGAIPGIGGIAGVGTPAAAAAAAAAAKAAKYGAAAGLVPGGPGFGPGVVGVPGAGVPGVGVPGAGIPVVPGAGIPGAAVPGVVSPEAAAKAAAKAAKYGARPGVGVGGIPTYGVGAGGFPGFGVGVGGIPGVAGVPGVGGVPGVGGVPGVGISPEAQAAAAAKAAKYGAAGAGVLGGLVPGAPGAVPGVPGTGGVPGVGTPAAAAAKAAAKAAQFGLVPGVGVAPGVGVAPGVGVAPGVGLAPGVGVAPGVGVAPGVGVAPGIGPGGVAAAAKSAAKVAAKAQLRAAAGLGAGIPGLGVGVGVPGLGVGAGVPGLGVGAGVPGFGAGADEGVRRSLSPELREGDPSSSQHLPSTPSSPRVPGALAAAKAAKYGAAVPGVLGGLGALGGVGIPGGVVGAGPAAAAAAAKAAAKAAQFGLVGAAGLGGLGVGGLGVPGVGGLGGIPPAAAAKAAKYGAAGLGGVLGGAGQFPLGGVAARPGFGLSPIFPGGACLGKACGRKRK

diseased vessel sections = system: diseased vessel sections; parameters: species or system mouse; settings: 200nM, 24h, 4°C
Summary of the method: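 Vessel sections incubated with rhodamine-labelled tropoelastin-binding peptide (200nM solution) for 24h at 4°C, then counterstained for nuclei with Hoechst (1:3000, 15 min, room temperature). Kept shielded from light throughout and mounted in Mowiol medium containing 2.5% DABCO. Read-out by fluorescent microscopy.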

[3] = system: vessel wall tropoelastin of ApoE^-/- mice; settings: 2016 h
[4] = system: vessel wall tropoelastin of ApoE^-/- mice; settings: feed or water, 40 mg/kg, 2016 h
[5] = type: in vivo; settings: biodistribution of ^64Cu-labeled probes
[6] = 20MHz, 37°C; cited from earlier work

{DOTA}-VVGSPSAQDEASPLS [(^64Cu –DOTA)-VVGS]
uptake [1]: 7.2 %ID/g

CC(C)[C@H](NC(=O)[C@H](Cc1c[nH]cn1)NC(=O)[C@H](CC(=O)O)NC(=O)[C@@H]1CCCN1C(=O)[C@H](Cc1ccc(O)cc1)NC(=O)[C@@H](N)CCCCNC(=O)CN1CCN(CC(=O)O)CCN(CC(=O)O)CCN(CC(=O)O)CC1)C(=O)N[C@@H](CCC(N)=O)C(=O)N[C@@H](Cc1ccc(O)cc1)C(=O)N[C@H](C(=O)N[C@@H](Cc1c[nH]cn1)C(=O)N[C@@H](Cc1ccc(O)cc1)C(=O)O)[C@@H](C)O [K(Eu-DOTA)-YPDH] (H-K(DOTA)YPDHVQYTHY-OH)
selectivity towards tropoelastin compared with collagen I, fibronectin and HSA [2]: high selectivity | binding to tropoelastin (tropoelastin): 84± 4%

CC(C)C[C@H](NC(=O)[C@@H]1CCCN1C(=O)[C@H](CO)NC(=O)[C@H](C)NC(=O)[C@H](CCC(=O)O)NC(=O)[C@H](CC(=O)O)NC(=O)[C@H](CCC(N)=O)NC(=O)[C@H](C)NC(=O)[C@H](CO)NC(=O)[C@@H]1CCCN1C(=O)[C@H](CO)NC(=O)CNC(=O)[C@@H](NC(=O)[C@@H](NC(=O)CN1CCN(CC(=O)O)CCN(CC(=O)O)CCN(CC(=O)O)CC1)C(C)C)C(C)C)C(=O)N[C@@H](CO)C(=O)O [(Eu-DOTA)-VVGS] ({DOTA}-VVGSPSAQDEASPLS-OH)
selectivity towards tropoelastin compared with collagen I, fibronectin and HSA [2]: high selectivity | binding to tropoelastin (tropoelastin): 64±7%

VVGSPSAQDEASPLS
fluorescent signal in tropoelastin-rich areas of diseased vessels (diseased vessel sections): fluorescent signal

CC[C@H](C)C(=O)O[C@H]1C[C@H](O)C=C2C=C[C@H](C)[C@H](CC[C@@H](O)C[C@@H](O)CC(=O)O)[C@H]21 [statin, pravastatin]
vessel wall tropoelastin concentration (western blotting) [3]: 1.17±0.09 mg/gr tissue | % tropoelastin (immunopositive area/vessel wall area) [4]: 11.41±0.35%

CC(C)[C@H](NC(=O)[C@H](Cc1c[nH]cn1)NC(=O)[C@H](CC(=O)O)NC(=O)[C@@H]1CCCN1C(=O)[C@H](Cc1ccc(O)cc1)NC(=O)[C@@H](N)CCCCNC(=O)CN1CCN(CC(=O)O)CCN(CC(=O)O)CCN(CC(=O)O)CC1)C(=O)N[C@@H](CCC(N)=O)C(=O)N[C@@H](Cc1ccc(O)cc1)C(=O)N[C@H](C(=O)N[C@@H](Cc1c[nH]cn1)C(=O)N[C@@H](Cc1ccc(O)cc1)C(=O)O)[C@@H](C)O [K(^64Cu-DOTA)-YPDH, metal not drawn] (H-K(DOTA)YPDHVQYTHY-OH)
liver uptake [5]: some liver uptake

O=C([O-])CN(CCN(CC(=O)[O-])CC(=O)O)CCN(CC(=O)[O-])CC(=O)O.[Gd+3] [Gd-DTPA]
relaxivity r1 [6]: 4.02 mM⁻¹ s⁻¹
